Measured values: ChEMBL document CHEMBL3259768, “Structure-activity relationships for vitamin D3-based aromatic a-ring analogues as hedgehog pathway inhibitors” (J Med Chem, 2014)
Values belong to the compound of their own block, whether it stands above or below them. Activity calls are given as the source filed them. No cut-off for these calls is given here.

How the values were obtained:
[1] = Inhibition of hedgehog signaling pathway-mediated GLI1 mRNA expression in mouse C3H10T1/2 cells assessed as residual activity at 5 uM after 24 hrs by RT-PCR analysis relative to 20alpha-hydroxycholesterol/22(S)-hydroxycholesterol; format: cell-based; conditions: C3H 10T1/2
How it was run: (§1)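 C3H10T1/2 cells co-treated with analogue and the oxysterol Hh activators 20α-hydroxycholesterol plus 22(S)-hydroxycholesterol (5 μM each) for 24 h. Gli1 mRNA measured by qPCR as % of OHC-only control (100%). Analogue at 5 μM, or at 0.5 μM where stated.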

[2] = target: T1, Vitamin D3 receptor (Mus musculus) (UniProt P48281); assay: Activation of VDR in mouse C3H10T1/2 cells assessed as upregulation of CYP24A1 mRNA expression at 5 uM after 24 hrs by RT-PCR analysis relative to DMSO-treated control; format: cell-based; conditions: C3H 10T1/2
T1 sequence (whole entry): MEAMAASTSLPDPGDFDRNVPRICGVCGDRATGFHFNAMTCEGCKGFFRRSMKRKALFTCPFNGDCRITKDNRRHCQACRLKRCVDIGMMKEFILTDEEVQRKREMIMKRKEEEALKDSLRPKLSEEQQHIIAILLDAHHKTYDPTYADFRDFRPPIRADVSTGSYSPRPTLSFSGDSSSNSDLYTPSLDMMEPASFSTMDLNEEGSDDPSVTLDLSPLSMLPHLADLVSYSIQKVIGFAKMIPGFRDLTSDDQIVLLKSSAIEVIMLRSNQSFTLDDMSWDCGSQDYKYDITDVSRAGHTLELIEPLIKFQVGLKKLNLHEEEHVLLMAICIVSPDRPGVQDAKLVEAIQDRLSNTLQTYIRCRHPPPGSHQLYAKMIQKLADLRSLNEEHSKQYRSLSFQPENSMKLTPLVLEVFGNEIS
How it was run: (§2)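 Cyp24A1 mRNA read by qPCR after 24 h exposure at 5 μM. Up-regulation normalized to DMSO control, set to 1.0.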

[3] = Inhibition of hedgehog signaling pathway-mediated GLI1 mRNA expression in mouse C3H10T1/2 cells after 24 hrs by RT-PCR analysis; format: cell-based; conditions: for inhibition: C3H 10T1/2; for IC50: C3H 10T1/2, 24 h
How it was run: (§3)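 OHC-stimulated C3H10T1/2 cells (20α- and 22(S)-hydroxycholesterol, 5 μM each) given analogue at a range of concentrations. Gli1 and Ptch mRNA quantified by qPCR. IC50 given as mean ± SEM of at least two experiments run in triplicate.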

[4] = Inhibition of hedgehog signaling pathway-mediated PTCH mRNA expression in mouse C3H10T1/2 cells after 24 hrs by RT-PCR analysis; format: cell-based; conditions: C3H 10T1/2, 24 h; how it was run: as §3
[5] = Inhibition of hedgehog signaling pathway-mediated GLI1 mRNA expression in mouse ASZ001 cells after 24 hrs by RT-PCR analysis; format: cell-based; conditions: ASZ001, 24 h
How it was run: (§4)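 ASZ001 (murine BCC) or DAOY (human medulloblastoma) cells given analogue at a range of concentrations. Gli1 and Ptch mRNA quantified by qPCR. IC50 given as mean ± SEM of at least two experiments in triplicate.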

[6] = target: T1, Vitamin D3 receptor (Mus musculus); assay: Activation of VDR in mouse ASZ001 cells assessed as upregulation of CYP24A1 mRNA expression at 5 uM after 24 hrs by RT-PCR analysis relative to DMSO-treated control; format: cell-based; how it was run: as §2
[7] = Inhibition of hedgehog signaling pathway-mediated GLI1 mRNA expression in human DaOY cells after 24 hrs by RT-PCR analysis; format: cell-based; how it was run: as §4
[8] = target: T2, Vitamin D3 receptor (Homo sapiens) (UniProt P11473); assay: Activation of VDR in human DaOY cells assessed as upregulation of CYP24A1 mRNA expression at 5 uM after 24 hrs by RT-PCR analysis relative to DMSO-treated control; format: cell-based; how it was run: as §2
T2 sequence (whole entry): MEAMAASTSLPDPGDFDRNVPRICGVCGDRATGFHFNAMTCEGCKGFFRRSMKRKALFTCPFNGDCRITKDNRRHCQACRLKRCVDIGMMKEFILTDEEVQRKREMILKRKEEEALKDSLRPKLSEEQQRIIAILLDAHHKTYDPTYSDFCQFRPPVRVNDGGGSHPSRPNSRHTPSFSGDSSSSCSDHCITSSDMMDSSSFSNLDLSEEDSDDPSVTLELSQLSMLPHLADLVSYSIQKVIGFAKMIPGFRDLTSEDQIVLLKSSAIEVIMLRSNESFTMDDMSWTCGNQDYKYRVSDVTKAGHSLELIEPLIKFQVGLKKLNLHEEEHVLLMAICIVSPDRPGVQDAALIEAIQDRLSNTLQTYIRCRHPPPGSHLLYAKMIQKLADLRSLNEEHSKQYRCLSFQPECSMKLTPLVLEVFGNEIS

[9] = Inhibition of hedgehog signaling pathway-mediated PTCH mRNA expression in human DaOY cells after 24 hrs by RT-PCR analysis; format: cell-based; how it was run: as §4
[10] = target: T2, Vitamin D3 receptor (Homo sapiens); assay: Competitive binding affinity to full length human VDR by fluorescence polarization assay
How it was run: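 Fluorescence polarization competition against a tight-binding fluorescent ligand on full-length human VDR. Tested at up to 100 μM, with calcitriol as positive control. At least two separate experiments.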

[11] = Inhibition of hedgehog signaling pathway-mediated GLI1 mRNA expression in mouse C3H10T1/2 cells assessed as residual activity at 0.5 uM after 24 hrs by RT-PCR analysis relative to 20alpha-hydroxycholesterol/22(S)-hydroxycholesterol; format: cell-based; conditions: C3H 10T1/2; how it was run: as §1
[12] = Inhibition of hedgehog signaling pathway-mediated PTCH mRNA expression in mouse ASZ001 cells up to 10 uM after 24 hrs by RT-PCR analysis; format: cell-based
[13] = Inhibition of hedgehog signaling pathway-mediated GLI1 mRNA expression in mouse C3H10T1/2 cells after 24 hrs by RT-PCR analysis in presence of (1R,3aR,4S,7aR)-7a-methyl-1-((R)-6-methylheptan-2-yl)octahydro-1H-inden-4-yl 3-hydroxybenzoate; format: cell-based; conditions: C3H 10T1/2

fold change (FC) [2]: 1.6
Compound: CC(C)CCC[C@@H](C)[C@H]1CC[C@H]2[C@@H](OC(=O)c3cccs3)CCC[C@]12C
Activity [1]: 109%

fold change (FC) [2]: 2.2
Compound: CC(C)CCC[C@@H](C)[C@H]1CC[C@H]2[C@@H](OC(=O)c3ccoc3)CCC[C@]12C
Activity [1]: 91.5%

fold change (FC) [2]: 1.2
Compound: CC(C)CCC[C@@H](C)[C@H]1CC[C@H]2[C@@H](OC(=O)c3ccccc3O)CCC[C@]12C
Activity [1]: 115%

fold change (FC) [2]: 7.5
Compound: CC(C)CCC[C@@H](C)[C@H]1CC[C@H]2[C@@H](OC(=O)c3cccnc3O)CCC[C@]12C
Activity [1]: 23%

fold change (FC) [2]: 17.1
Compound: CC(C)CCC[C@@H](C)[C@H]1CC[C@H]2[C@@H](OC(=O)c3cccnc3)CCC[C@]12C
Activity [1]: 20.7%

fold change (FC) [2]: 18.8
IC50 [3]: 2800 nM
IC50 [4]: 3.3 µM
IC50 [5]: 6.6 µM
fold change (FC) [6]: 6.3
IC50 [7]: > 10 µM
fold change (FC) [8]: 1.5
Activity [10]: > 100 µM
IC50 [9]: > 10 µM
Compound: CC(C)CCC[C@@H](C)[C@H]1CC[C@H]2[C@@H](OC(=O)c3ccc(O)cc3)CCC[C@]12C
Activity [1]: 2.4%
inhibition [3]: Dose-dependent effect

fold change (FC) [2]: 1.7
Compound: CC(C)CCC[C@@H](C)[C@H]1CC[C@H]2[C@@H](OC(=O)c3ccco3)CCC[C@]12C
Activity [1]: 95%

fold change (FC) [2]: 57.1
IC50 [3]: 4700 nM
IC50 [4]: 12.6 µM
IC50 [5]: 4.8 µM
fold change (FC) [6]: 4.8
IC50 [7]: > 10 µM
fold change (FC) [8]: 1.1
Activity [10]: > 100 µM
IC50 [9]: > 10 µM
Compound: CC(C)CCC[C@@H](C)[C@H]1CC[C@H]2[C@@H](OC(=O)c3ccccn3)CCC[C@]12C
Activity [1]: 14.1%
inhibition [3]: Dose-dependent effect

fold change (FC) [2]: 3.1
Compound: CC(C)CCC[C@@H](C)[C@H]1CC[C@H]2[C@@H](OC(=O)c3ncccc3O)CCC[C@]12C
Activity [1]: 36.5%

More lines, now with the values behind:

Compound: CC(C)CCC[C@@H](C)[C@H]1CC[C@H]2[C@@H](OC(=O)c3ccccc3Cl)CCC[C@]12C
Activity [1]: 109%
fold change (FC) [2]: 0.9

Compound: CC(C)CCC[C@@H](C)[C@H]1CC[C@H]2[C@@H](OC(=O)c3cccc4cc(O)ccc34)CCC[C@]12C
Activity [1]: 103%
fold change (FC) [2]: 4.7

Compound: CC(C)CCC[C@@H](C)[C@H]1CC[C@H]2[C@@H](OC(=O)c3cccc(N)c3)CCC[C@]12C
Activity [1]: 2.4%
fold change (FC) [2]: 24.3
inhibition [3]: Dose-dependent effect
IC50 [3]: 1300 nM
IC50 [4]: 2.5 µM
IC50 [5]: 7.1 µM
fold change (FC) [6]: 2.5
IC50 [7]: 9.2 µM
fold change (FC) [8]: 0.5
IC50 [9]: > 10 µM

Compound: CC(C)CCC[C@@H](C)[C@H]1CC[C@H]2[C@@H](OC(=O)c3cc(O)c(O)c(O)c3)CCC[C@]12C
Activity [1]: 5.1%
fold change (FC) [2]: 11
inhibition [3]: Dose-dependent effect
IC50 [3]: 1100 nM
IC50 [4]: 1.3 µM
IC50 [5]: 8.1 µM
fold change (FC) [6]: 1.3
IC50 [7]: 9.2 µM
fold change (FC) [8]: 1
Activity [10]: > 100 µM
IC50 [9]: > 10 µM

Compound: CC(C)CCC[C@@H](C)[C@H]1CC[C@H]2[C@@H](OC(=O)c3ccc(N(C)C)cc3)CCC[C@]12C
Activity [1]: 107%
fold change (FC) [2]: 1.4

Compound: CS(=O)(=O)c1ccc(C(=O)Nc2ccc(Cl)c(-c3ccccn3)c2)c(Cl)c1
Activity [11]: 4.8%
inhibition [12]: inactive
inhibition [13]: Active

Compound: CC(C)CCC[C@@H](C)[C@H]1CC[C@H]2[C@@H](OC(=O)c3ccncc3)CCC[C@]12C
Activity [1]: 51.1%
fold change (FC) [2]: 14.7

Compound: CC(C)CCC[C@@H](C)[C@H]1CC[C@H]2[C@@H](O)CCC[C@]12C
Activity [1]: 46.4%
fold change (FC) [2]: 3.6

Compound: CC(C)CCC[C@@H](C)[C@H]1CC[C@H]2[C@@H](OC(=O)c3cc(O)cc(O)c3)CCC[C@]12C
Activity [1]: 8.6%
fold change (FC) [2]: 19
inhibition [3]: Dose-dependent effect
IC50 [3]: 1800 nM
IC50 [4]: 4.5 µM
IC50 [5]: 4.1 µM
fold change (FC) [6]: 3.6
IC50 [7]: 5.7 µM
fold change (FC) [8]: 0.3
Activity [10]: > 100 µM
IC50 [9]: > 10 µM

Compound: CC(C)CCC[C@@H](C)[C@H]1CC[C@H]2[C@@H](OC(=O)c3ccc4ccccc4c3)CCC[C@]12C
Activity [1]: 77.4%
fold change (FC) [2]: 3

Compound: CC(C)CCC[C@@H](C)[C@H]1CC[C@H]2[C@@H](OC(=O)c3ccsc3)CCC[C@]12C
Activity [1]: 109%
fold change (FC) [2]: 1.3

Compound: COc1ccccc1C(=O)O[C@H]1CCC[C@]2(C)[C@@H]([C@H](C)CCCC(C)C)CC[C@@H]12
Activity [1]: 98%
fold change (FC) [2]: 0.9

Compound: CC(C)CCC[C@@H](C)[C@H]1CC[C@H]2[C@@H](OC(=O)c3cccc4ccccc34)CCC[C@]12C
Activity [1]: 82.3%
fold change (FC) [2]: 2.7

Compound: CC(C)CCC[C@@H](C)[C@H]1CC[C@H]2[C@@H](OC(=O)c3cc4ccccc4[nH]3)CCC[C@]12C
Activity [1]: 84.5%
fold change (FC) [2]: 2.7

Compound: CC(C)CCC[C@@H](C)[C@H]1CC[C@H]2[C@@H](OC(=O)c3ccc4cc(O)ccc4c3)CCC[C@]12C
Activity [1]: 91.9%
fold change (FC) [2]: 0.8

Compound: CC(C)CCC[C@@H](C)[C@H]1CC[C@H]2[C@@H](OC(=O)c3ccc(N)cc3)CCC[C@]12C
Activity [1]: 15.4%
fold change (FC) [2]: 140
inhibition [3]: Dose-dependent effect
IC50 [3]: 1000 nM
IC50 [4]: 2.9 µM
IC50 [5]: 5.3 µM
fold change (FC) [6]: 2.1
IC50 [7]: > 10 µM
fold change (FC) [8]: 2.2
Activity [10]: > 100 µM
IC50 [9]: > 10 µM

Compound: CC(C)CCC[C@@H](C)[C@H]1CC[C@H]2[C@@H](OC(=O)c3ccc(Cl)cc3)CCC[C@]12C
Activity [1]: 77.7%
fold change (FC) [2]: 0.8

Compound: COc1ccc(C(=O)O[C@H]2CCC[C@]3(C)[C@@H]([C@H](C)CCCC(C)C)CC[C@@H]23)cc1
Activity [1]: 113%
fold change (FC) [2]: 0.9
